The target of assay [1] is T1, Alpha-1A adrenergic receptor (Homo sapiens, UniProt P35348).
T1 sequence (P35348 whole entry): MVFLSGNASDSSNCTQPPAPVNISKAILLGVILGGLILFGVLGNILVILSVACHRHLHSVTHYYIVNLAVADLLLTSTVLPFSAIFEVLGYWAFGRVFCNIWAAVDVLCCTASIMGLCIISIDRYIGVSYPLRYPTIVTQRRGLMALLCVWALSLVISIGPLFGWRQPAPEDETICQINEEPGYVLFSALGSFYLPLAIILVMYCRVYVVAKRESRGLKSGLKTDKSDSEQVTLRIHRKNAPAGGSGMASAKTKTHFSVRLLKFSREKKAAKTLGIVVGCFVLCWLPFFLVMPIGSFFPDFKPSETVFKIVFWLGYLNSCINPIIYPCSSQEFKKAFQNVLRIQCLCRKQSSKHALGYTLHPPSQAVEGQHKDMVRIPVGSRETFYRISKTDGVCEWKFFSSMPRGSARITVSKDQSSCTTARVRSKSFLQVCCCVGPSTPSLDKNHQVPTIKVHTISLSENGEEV
Description: Agonist potency at Alpha-1 adrenergic receptor assayed in rat-1 fibroblasts expressing human Alpha-1 adrenergic receptor. The assay is classed as functional. A digest of the protocol: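 Human α1a, α1b or α1d receptors expressed in Rat-1 fibroblasts (DMEM, 10% heat-inactivated FBS, 0.6 mg/mL G418). Cells were plated at 6000/well and grown 48 h at 37 °C. They were loaded 2 h at 37 °C with Calcium Green (4 μM), pluronic acid 0.2% and probenecid 2.5 mM in HEPES buffer pH 7.4, then read by FLIPR at room temperature: 10 s baseline, 50 s after compound. 11-point curves were expressed as % of the 40 μM phenylephrine response; top concentration typically 5 μM.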

Assay [2] deals with T2, Alpha-1D adrenergic receptor (Homo sapiens) (UniProt P25100).
T2 sequence (whole entry): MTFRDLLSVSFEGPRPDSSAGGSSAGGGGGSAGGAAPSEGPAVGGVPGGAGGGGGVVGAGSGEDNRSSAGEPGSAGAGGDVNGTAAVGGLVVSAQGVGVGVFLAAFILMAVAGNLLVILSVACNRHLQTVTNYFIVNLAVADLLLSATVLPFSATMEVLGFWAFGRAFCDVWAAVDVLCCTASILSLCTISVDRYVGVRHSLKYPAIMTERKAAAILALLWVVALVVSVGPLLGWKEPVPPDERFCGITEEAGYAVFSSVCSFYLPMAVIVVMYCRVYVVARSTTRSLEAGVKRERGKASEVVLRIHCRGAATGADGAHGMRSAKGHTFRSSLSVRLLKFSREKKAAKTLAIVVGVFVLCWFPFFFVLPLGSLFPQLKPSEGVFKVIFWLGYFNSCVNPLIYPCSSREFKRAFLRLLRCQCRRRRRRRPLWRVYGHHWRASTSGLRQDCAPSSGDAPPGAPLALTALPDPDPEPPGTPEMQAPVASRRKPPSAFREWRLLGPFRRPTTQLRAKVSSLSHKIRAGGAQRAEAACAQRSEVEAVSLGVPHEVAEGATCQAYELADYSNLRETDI
Description: Agonist potency at Alpha-1D adrenergic receptor assayed in rat-1 fibroblasts expressing human alpha1d. The assay is classed as functional. Summed up:
(§1)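 Rat-1 fibroblasts expressing human α1a/α1b/α1d, grown in DMEM with 10% heat-inactivated FBS and 0.6 mg/mL G418, plated 6000 cells/well and cultured 48 h at 37 °C. Loaded 2 h at 37 °C with Calcium Green (4 μM), 0.2% pluronic acid and 2.5 mM probenecid in HEPES buffer pH 7.4. FLIPR read at room temperature: 10 s baseline, then 50 s after compound. 11-point curves as % of 40 μM phenylephrine response, top concentration typically 5 μM.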

Assay [3] addresses T3, Alpha-2A adrenergic receptor (Homo sapiens) (UniProt P08913).
T3 sequence (whole entry): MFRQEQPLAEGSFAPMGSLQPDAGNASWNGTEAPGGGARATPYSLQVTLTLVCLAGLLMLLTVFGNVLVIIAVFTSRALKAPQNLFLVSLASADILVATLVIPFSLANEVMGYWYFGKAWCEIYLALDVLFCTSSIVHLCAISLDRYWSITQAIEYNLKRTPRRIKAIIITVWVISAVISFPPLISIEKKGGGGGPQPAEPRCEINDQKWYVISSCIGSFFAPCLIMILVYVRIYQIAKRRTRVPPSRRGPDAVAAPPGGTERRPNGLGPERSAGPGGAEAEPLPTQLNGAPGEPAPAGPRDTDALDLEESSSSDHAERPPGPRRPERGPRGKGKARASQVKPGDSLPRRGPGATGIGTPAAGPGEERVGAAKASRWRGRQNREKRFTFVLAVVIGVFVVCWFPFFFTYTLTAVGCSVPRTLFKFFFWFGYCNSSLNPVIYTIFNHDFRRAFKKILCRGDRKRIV
Description: Agonist potency at Alpha-2A adrenergic receptor assayed in CHO cells expressing human alpha-2a. The format is functional, cell-based.

The target of assay [4] is T4, Alpha-1D adrenergic receptor (Homo sapiens, UniProt P25100).
T4 sequence (P25100 whole entry): T2 sequence (whole entry)
Description: Agonist potency at Alpha-1D adrenergic receptor assayed in rat-1 fibroblasts. The format is functional. Summed up: as §1

As to `CS(=O)(=O)c1cc(F)ccc1NCC1=NCCN1`, the EC50 (in general, the concentration giving half of the maximal effect) in assay [1] was 437 nM.

Consider `CCCS(=O)(=O)c1ccccc1NCC1=NCCN1`, for which the results for the pEC5 in assay [2] and in assay [3] were < 4 and < 5, respectively.

The compound `CSc1ccccc1NCC1=NCCN1` showed an EC50 in assay [4] of 8.91 nM.

Values taken from ChEMBL document CHEMBL1135421, “2-(Anilinomethyl)imidazolines as alpha1 adrenergic receptor agonists: the discovery of alpha1a subtype selective 2'-alkylsulfonyl-substituted analogues” (J Med Chem, 2002).
